Test results: the array DNA melting data of Ke et al. (doi:10.1101/2024.01.08.574731)

Columns and labels:
[1] = folding enthalpy; higher = less favourable; fluorescence melt of hairpins on a sequencing array, two-state fit; settings: sodium 0.088 M
Outline: (§1)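 Melting temperature and folding enthalpy were obtained by bootstrapped two-state fitting. Fits used Cy3 fluorescence of library hairpins with annealed Cy3 and quencher oligos on a sequenced MiSeq flow cell, imaged in 50 mM Na-HEPES pH 8.0, 25 mM NaCl in 2.5 °C steps up to 60 °C and normalised to pre-quench Cy3 and control constructs. Four replicates were combined by inverse-variance weighting, and fitted temperatures were raised by 9.35 °C to match UV melts.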

[2] = melting temperature; fluorescence melt of hairpins on a sequencing array, two-state fit, raised by 9.35 °C to match UV melts; settings: sodium 0.088 M
Outline: as §1

Sequence	folding enthalpy [1]	Tm [2]
GGCGCCGAAAGGCTAGCC ((((((....)))..)))	-21.6 kcal/mol	61.7 °C
GGCGCCGAAAGGCTGCC ((((((....))).)))	-19.4 kcal/mol	67.1 °C
GGCGCCGCGAAAGCGGCC (((..(((....))))))	-5.39 kcal/mol	49.1 °C
GGCGCCTCGAAAGAGGCC (((..(((....))))))	-8.15 kcal/mol	50.5 °C
GGCGCTGCGAAAGCAGCC (((..(((....))))))	-6.28 kcal/mol	58.1 °C
GGCGCTGGAAACGGCGTC (.(((.(....).))).)	-28 kcal/mol	54.3 °C
GGCGGACGAAAGTCGCC (((.(((....))))))	-28.2 kcal/mol	68.5 °C
GGCGGAGGAAACCCCGCC (((((.(....).)))))	-33.4 kcal/mol	64.5 °C
GGCGGCGAAAGCCATGCC ((((((....)))..)))	-16.5 kcal/mol	59.8 °C
GGCGGCGAAAGCCTAGCC ((((((....)))..)))	-21.3 kcal/mol	60.8 °C
GGCGGCGCGAAAGCGGCC (((..(((....))))))	-9.35 kcal/mol	59.5 °C
GGCGGGCCGAAAGGCGCC (((..(((....))))))	-13.2 kcal/mol	62.3 °C
GGCGGGGGAAACCCCGTC (.(((((....))))).)	-22.7 kcal/mol	65.1 °C
GGCGGGGGAAACCCTGCC (((.(((....))).)))	-27 kcal/mol	65.2 °C
GGCGGTCGAAAGACGGCC (((.(((....))).)))	-34.5 kcal/mol	68.2 °C
GGCGGTGGAAACACCGTC (.(((((....))))).)	-23.9 kcal/mol	65.8 °C
GGCGTACCGAAAGGTGCC (((..(((....))))))	-33.2 kcal/mol	54.7 °C
GGCGTATCGAAAGATGCC (((..(((....))))))	-22.5 kcal/mol	47.9 °C
GGCGTCCCGAAAGGGGCC (((..(((....))))))	-14.3 kcal/mol	50.4 °C
GGCGTCGAAAGACCCGCC ((((((....)))..)))	-17.5 kcal/mol	55.3 °C
GGCGTCGAAAGACTGCC ((((((....))).)))	-36.4 kcal/mol	57 °C
GGCGTGACGAAAGTCGCC (((..(((....))))))	-21.1 kcal/mol	57.5 °C
GGCGTGGGAAACCACACC ((.((((....)))).))	-35.3 kcal/mol	50.5 °C

Sequence	folding enthalpy [1]	Tm [2]
GGCGTTGGAAACAACACC ((.((((....)))).))	-33.6 kcal/mol	46.7 °C
GGCGTTGGAAACAACGTC (.(((((....))))).)	-25.4 kcal/mol	57.8 °C
GGCGTTGGAAACAGCGTC (.((.((....)).)).)	-21.9 kcal/mol	44.6 °C
GGCTAAACGAAAGTTGCC (((..(((....))))))	-22.5 kcal/mol	47.6 °C
GGCTAACCGAAAGGTGCC (((..(((....))))))	-22.4 kcal/mol	53.6 °C
GGCTAACGAAAGTTCGCC (((.(((....))).)))	-44.2 kcal/mol	52.9 °C
GGCTAACGAAAGTTGGCC (((.(((....))).)))	-44.2 kcal/mol	60.1 °C
GGCTAACGAAAGTTTGCC (((.(((....))).)))	-61 kcal/mol	54.7 °C
GGCTACGAAAGTAACGCC ((((((....)))..)))	-22.8 kcal/mol	46.1 °C
GGCTACGAAAGTACAGCC ((((((....)))..)))	-26.9 kcal/mol	48 °C
GGCTACGAAAGTATGGCC ((((((....)))..)))	-25.7 kcal/mol	47.3 °C
GGCTACGGAAACGTGGTC (.(.(((....))).).)	-27.8 kcal/mol	42 °C
GGCTATCGAAAGATTGCC (((.(((....))).)))	-41.3 kcal/mol	55.7 °C
GGCTATGGAAACACAGCC ((((.((....)).))))	-29.9 kcal/mol	43.2 °C
GGCTCAACGAAAGTTGCC (((..(((....))))))	-13.7 kcal/mol	38.2 °C
GGCTCAGAAATGAGCC ((((((....))))))	-38.9 kcal/mol	67 °C
GGCTCCCGAAAGGGTGCC (((.(((....))).)))	-40 kcal/mol	67.6 °C
GGCTCCGAAAGGAAAGCC ((((((....)))..)))	-30.1 kcal/mol	54.3 °C
GGCTCCGAAAGGAATGCC ((((((....)))..)))	-26.9 kcal/mol	51.3 °C
GGCTCCGAAAGGACGGCC ((((((....)))..)))	-20.8 kcal/mol	51.2 °C
GGCTCCGAAAGGAGCGCC ((((((....)))..)))	-6.52 kcal/mol	68.6 °C
GGCTCCGAAAGGAGGGCC ((((((....)))..)))	-15.8 kcal/mol	52.5 °C
GGCTCCGGAAACGGAGTC (.(((((....))))).)	-30.1 kcal/mol	60.8 °C

Sequence	folding enthalpy [1]	Tm [2]
GGCTCCGGAAACGGGGTC (.(.(((....))).).)	-25.1 kcal/mol	49 °C
GGCTCCTCGAAAGAGGCC (((..(((....))))))	-14 kcal/mol	39.5 °C
GGCTCGCGAAAGCGGCC (((.(((....))))))	-19.2 kcal/mol	66.5 °C
GGCTCGGGAAACTGGGCC (((.(.(....).).)))	-36.7 kcal/mol	48.9 °C
GGCTCTCGAAAGAGCGCC (((.(((....))).)))	-34.6 kcal/mol	56.4 °C
GGCTGAACGAAAGTTGCC (((..(((....))))))	-24.6 kcal/mol	46.9 °C
GGCTGAGGAAACCCAGCC (((((.(....).)))))	-41.9 kcal/mol	55 °C
GGCTGAGGAAACTCAACC ((.((((....)))).))	-32.5 kcal/mol	41.2 °C
GGCTGCGAAAGCACGCC ((((((....))).)))	-29.6 kcal/mol	65.2 °C
GGCTGCGAAAGCATGCC ((((((....))).)))	-21.6 kcal/mol	66.7 °C
GGCTGCGAAAGCATTGCC ((((((....)))..)))	-19.5 kcal/mol	52.8 °C
GGCTGCGGAAACGTAGCC ((((.((....)).))))	-50.1 kcal/mol	61 °C
GGCTGGCGAAAGCCCGCC (((.(((....))).)))	-22.6 kcal/mol	63 °C
GGCTGGGGAAACCCAGTC (.(((((....))))).)	-41.6 kcal/mol	55.8 °C
GGCTGGGGAAACTCAGCC (((((.(....).)))))	-38.7 kcal/mol	57 °C
GGCTGTGGAAACACAGTC (.(((((....))))).)	-28.2 kcal/mol	54.2 °C
GGCTTACGAAAGTAGCC (((.(((....))))))	-34.1 kcal/mol	55.5 °C
GGCTTACGAAAGTATGCC (((.(((....))).)))	-45.2 kcal/mol	56.8 °C
GGCTTCGAAAGAAACGCC ((((((....)))..)))	-26.1 kcal/mol	43.8 °C
GGCTTCGAAAGAACGCC ((((((....))).)))	-22.7 kcal/mol	50.9 °C
GGCTTCGAAAGAAGGCC ((((((....))).)))	-26.8 kcal/mol	57.9 °C
GGCTTCGGAAACAAAGCC (((((.(....).)))))	-28.3 kcal/mol	44.2 °C
GGCTTCGGAAACGAGGCC (((.(((....))).)))	-46.7 kcal/mol	58.8 °C

Sequence	folding enthalpy [1]	Tm [2]
GGCTTGGGAAACCGAGTC (.((.((....)).)).)	-27.4 kcal/mol	41.5 °C
GGCTTGGGAAACTAGGCC (((.(.(....).).)))	-28.4 kcal/mol	39.4 °C
GGCTTTACGAAAGTAGCC (((..(((....))))))	-27.7 kcal/mol	45.5 °C
GGCTTTGCGAAAGCAGCC (((..(((....))))))	-17.2 kcal/mol	52.1 °C
GGCTTTGGAAACAAAGCC (((((((....)))))))	-34.1 kcal/mol	68.3 °C
GGCTTTGGAAACAGAGCC ((((.((....)).))))	-35.3 kcal/mol	50.6 °C
GGGAAAGGAAACTTTCTC (.(((((....))))).)	-20.4 kcal/mol	38.4 °C
GGGAAAGGAAACTTTTCC ((.((((....)))).))	-27 kcal/mol	40.6 °C
GGGAACGAAAGTTCCCCC ((((((....)))..)))	-9.06 kcal/mol	68.4 °C
GGGAACGAAAGTTGACCC ((((((....)))..)))	-20.9 kcal/mol	37.8 °C
GGGAACGAAAGTTGCCC ((((((....))).)))	-28.6 kcal/mol	53 °C
GGGAACGAAAGTTGGCCC ((((((....)))..)))	-14.7 kcal/mol	32 °C
GGGAACGAAAGTTGTCCC ((((((....)))..)))	-18.1 kcal/mol	36.4 °C
GGGAACGAAAGTTTACCC ((((((....)))..)))	-21.1 kcal/mol	34.1 °C
GGGAACGGAAACGTTCTC (.(((((....))))).)	-18.2 kcal/mol	52.9 °C
GGGAAGACGAAAGTCCCC (((..(((....))))))	-19.1 kcal/mol	45.3 °C
GGGAAGCGAAAGCTACCC (((.(((....))).)))	-30.7 kcal/mol	59.3 °C
GGGAAGCGAAAGCTCCC (((.(((....))))))	-38.7 kcal/mol	59.7 °C
GGGAAGGAAACTTCCC ((((((....))))))	-31.8 kcal/mol	58.1 °C
GGGAATGGAAACATTCTC (.(((((....))))).)	-24.2 kcal/mol	44.9 °C
GGGAATGGAAACGTTTCC ((.((.(....).)).))	-15.3 kcal/mol	34.3 °C
GGGACAACGAAAGTTCCC (((..(((....))))))	-22.4 kcal/mol	39.4 °C
